The record followed here is ChEMBL document CHEMBL1152630, “Synthesis and evaluation of benzo[b]thiophene derivatives as inhibitors of alkaline phosphatases” (Bioorg Med Chem, 2009).

Each structure is given as a SMILES string. Where a name gives a salt, the structure may show the parent alone.

The species named for assay [1] is Sus scrofa. The assay is described as follows: Inhibition of porcine kidney tissue non-specific alkaline phosphatase assessed as residual enzyme activity at 0.4 mM in presence of 1% DMSO at pH 10.4 at 37 degC relative to untreated control.
Assay [2] concerns the target Intestinal-type alkaline phosphatase (Bos taurus) (UniProt P19111). As to the kind of experiment: Inhibition of bovine intestinal alkaline phosphatase assessed as residual enzyme activity at 0.1 mM in presence of 1% DMSO at pH 10.4 at 37 degC relative to untreated control. The method, boiled down:
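Screening in 25 mM piperazine, 25 mM glycylglycine, 5 mM MgCl2, 5 µM ZnCl2, pH 10.4, 37 °C. BIAP (0.1–0.3 µg/mL) preincubated 10 min with 0.1 mM compound (final DMSO 1% v/v), no substrate. Reaction started with 0.05 mM pNPP; read at 420 nm (ε 18.6 cm⁻¹ mM⁻¹). Activity given relative to inhibitor-free control; sample-to-sample error 5%.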

Assay [3] is filed under the species Sus scrofa. As to the kind of experiment: Inhibition of porcine kidney tissue non-specific alkaline phosphatase assessed as residual enzyme activity at 0.4 mM in presence of 4% DMSO at pH 10.4 at 37 degC relative to untreated control.
The nature of assay [4]: Inhibition of porcine kidney tissue non-specific alkaline phosphatase at pH 7.8 at 37 degC. Details: species or system Sus scrofa.

Chain of Intestinal-type alkaline phosphatase (Bos taurus) (P19111 20-506 limits assumed): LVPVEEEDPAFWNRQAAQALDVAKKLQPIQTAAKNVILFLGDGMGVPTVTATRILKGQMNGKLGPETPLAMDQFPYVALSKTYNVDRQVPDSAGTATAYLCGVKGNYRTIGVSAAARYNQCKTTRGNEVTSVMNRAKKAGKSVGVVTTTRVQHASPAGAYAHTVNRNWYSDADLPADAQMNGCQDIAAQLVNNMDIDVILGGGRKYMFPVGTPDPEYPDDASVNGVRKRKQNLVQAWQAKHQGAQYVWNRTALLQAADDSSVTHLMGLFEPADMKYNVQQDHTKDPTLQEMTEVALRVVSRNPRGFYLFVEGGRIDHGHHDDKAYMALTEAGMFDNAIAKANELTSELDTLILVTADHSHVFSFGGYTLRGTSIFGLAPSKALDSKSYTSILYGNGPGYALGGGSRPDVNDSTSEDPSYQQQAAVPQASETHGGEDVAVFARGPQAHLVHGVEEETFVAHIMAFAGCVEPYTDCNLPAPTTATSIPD

In the case of `FC(F)c1c(-c2cccnc2)sc2ccccc12`, the Activity in the assay listed under Sus scrofa [1] worked out at 79%; in assay [2] it was 103%.

On to `C1=CN2CC(c3csc4ccccc34)N=C2S1` (configuration not stated), for which the figures for the Activity (in the assay filed under Sus scrofa [3]; in assay [2]) were 11% and 99%, respectively. For the same molecule, the Ki in assay [4] was 85 µM.

For `c1ccc2c(C3CN4CCSC4=N3)csc2c1` (configuration not stated), the Activity in the assay filed under Sus scrofa [3] turned out to be 19%; in assay [2] it was 100%. Further, the inhibition constant Ki in assay [4] came out at 135 µM.

As for `c1ccc([C@H]2CN3CCSC3=N2)cc1` [LEVAMISOLE HYDROCHLORIDE], the figures for the Activity (in the assay listed under Sus scrofa [3]; in assay [2]) were 10% and 99%, respectively. The molecule further had a Ki in assay [4] of 93 µM.

On to `NCc1c(-c2cccnc2)sc2ccccc12`, for which the Activity stood at 111% in the assay filed under Sus scrofa [3] and 105% in assay [2].

On to `NCc1ccc(Oc2csc3ccccc23)cc1`, for which the Activity in the assay listed under Sus scrofa [3] came out at 83%; in assay [2], 105%.

As for `COc1c(-c2ccccc2)sc2ccccc12`, the results for the Activity (in the assay filed under Sus scrofa [3]; in assay [2]) were 87% and 80%, respectively.

For `COc1cc(Oc2csc3ccccc23)cc(OC)c1OC`, the Activity turned out to be 101% in the assay listed under Sus scrofa [3] and 129% in assay [2].

`N#Cc1csc2ccccc12`: the Activity (in the assay listed under Sus scrofa [3]; in assay [2]) was 92% in each case.

For the molecule `N#Cc1c(-c2ccc3ccccc3c2)sc2ccccc12`, the Activity amounted to 99% in the assay filed under Sus scrofa [3] and 18% in assay [2].

For the molecule `N#Cc1ccccc1-c1sc2ccccc2c1C=O`, the Activity in the assay listed under Sus scrofa [3] was determined as 79%; in assay [2], 110%.

Take `FC(F)(F)COc1sc2ccccc2c1-c1cccnc1`: the Activity in the assay listed under Sus scrofa [3] turned out to be 97%; in assay [2] it was 102%.

Take `N#Cc1ccccc1-c1sc2ccccc2c1Oc1ccc(Cl)cc1`: the Activity in the assay listed under Sus scrofa [3] came out at 79%; in assay [2] it was 101%.

`O=[N+]([O-])c1ccccc1-c1sc2ccccc2c1-c1ccccc1[N+](=O)[O-]`: the Activity came out at 88% in the assay filed under Sus scrofa [3] and 108% in assay [2].

Turning to `N#Cc1ccccc1-c1sc2ccccc2c1N1CCCCC1`, the Activity was found to be 100% in the assay filed under Sus scrofa [3] and 99% in assay [2].

Take `COc1c(-c2ccccn2)sc2ccccc12`: the values for the Activity (in the assay filed under Sus scrofa [3]; in assay [2]) were 90% and 99%, respectively.

As to `c1ccc(-c2sc3ccccc3c2N2CCCCC2)cc1`, the results for the Activity (in the assay listed under Sus scrofa [3]; in assay [2]) were 81% and 99%, respectively.

Turning to `O=Cc1c(-c2ccccc2Cl)sc2ccccc12`, the values for the Activity (in the assay filed under Sus scrofa [3]; in assay [2]) were 97% and 63%, respectively.

In the case of `COc1ccc(-c2cc3ccccc3s2)c([N+](=O)[O-])c1`, the Activity in the assay filed under Sus scrofa [3] is 96%; in assay [2], 99%.

`COc1cccc(C(=O)c2c(-c3ccccc3[N+](=O)[O-])sc3ccccc23)c1`: the Activity in the assay listed under Sus scrofa [3] was found to be 96%; in assay [2], 98%.

With `COc1csc2ccccc12`, the Activity in the assay listed under Sus scrofa [3] worked out at 93%; in assay [2] it was 90%.

With `COc1ccc(-c2sc3ccccc3c2Oc2ccccc2)cc1`, the Activity in the assay listed under Sus scrofa [3] was determined as 94%; in assay [2], 105%.

On to `O=Cc1c(-c2cccnc2)sc2ccccc12`, for which the Activity in the assay filed under Sus scrofa [3] amounted to 93%; in assay [2] it was 119%.

`COc1c(-c2cccnc2)sc2ccccc12`: the Activity stood at 44% in the assay listed under Sus scrofa [3] and 112% in assay [2].

Turning to `Clc1cccc(-c2cc3ccccc3s2)c1`, the Activity stood at 96% in the assay filed under Sus scrofa [3] and 95% in assay [2].

For the molecule `O=Cc1c(-c2cccc(Cl)c2)sc2ccccc12`, the Activity in the assay filed under Sus scrofa [3] amounted to 95%; in assay [2], 62%.

For the molecule `[O-][s+]1cc(Oc2ccc(F)cc2)c2ccccc21` (configuration not stated), the Activity in the assay filed under Sus scrofa [3] is 79%; in assay [2] it was 109%.

Take `[O-][s+]1cc(Oc2ccc(Cl)cc2)c2ccccc21` (configuration not stated): the Activity in the assay listed under Sus scrofa [3] is 103%; in assay [2], 122%.

As for `COc1ccc(-c2sc3ccccc3c2OC)cc1`, the Activity in the assay filed under Sus scrofa [3] turned out to be 97%; in assay [2], 78%.

As to `COc1ccc(Oc2c[s+]([O-])c3ccccc23)cc1` (configuration not stated), the results for the Activity (in the assay listed under Sus scrofa [3]; in assay [2]) were 100% and 107%, respectively.

`CN(C)c1ccc(-c2sc3ccccc3c2C#N)cc1`: the results for the Activity (in the assay listed under Sus scrofa [3]; in assay [2]) were 83% and 82%, respectively.

Turning to `O=Cc1c(-c2ccccc2[N+](=O)[O-])sc2ccccc12`, the Activity in the assay listed under Sus scrofa [3] stood at 78%; in assay [2], 116%.

On to `COc1ccc(-c2sc3ccccc3c2C(=O)c2cc(OC)c(O)c(OC)c2)c([N+](=O)[O-])c1`, for which the Activity in the assay filed under Sus scrofa [3] worked out at 95%; in assay [2], 125%.

In the case of `CN1CCN(c2c[s+]([O-])c3ccccc23)CC1` (configuration not stated), the Activity was 95% in the assay listed under Sus scrofa [3] and 102% in assay [2].

Consider `O=[N+]([O-])c1cc(Cl)ccc1-c1cc2ccccc2s1`, for which the results for the Activity (in the assay filed under Sus scrofa [3]; in assay [2]) were 93% and 107%, respectively.

On to `O=C(c1ccccc1)c1csc2ccccc12`, for which the Activity in the assay filed under Sus scrofa [3] came to 80%; in assay [2], 43%.

On to `FC(F)c1c(-c2ccccc2)sc2ccccc12`, for which the values for the Activity (in the assay filed under Sus scrofa [3]; in assay [2]) were 90% and 94%, respectively.

Regarding `Cc1ccc(-c2cc3ccccc3s2)c(N)c1`, the Activity in the assay listed under Sus scrofa [3] was 93%; in assay [2], 107%.

For `COc1ccc(C(=O)c2c(-c3ccc(OC)cc3[N+](=O)[O-])sc3ccccc23)cc1`, the Activity in the assay filed under Sus scrofa [3] worked out at 100%; in assay [2], 95%.

As to `Nc1ccccc1-c1cc2ccccc2s1`, the Activity in the assay filed under Sus scrofa [3] came out at 70%; in assay [2], 93%.

Take `Cc1ccc(-c2cc3ccccc3s2)c([N+](=O)[O-])c1`: the Activity in the assay filed under Sus scrofa [3] turned out to be 97%; in assay [2], 127%.

In the case of `c1ccc2c(N3CCOCC3)csc2c1`, the Activity in the assay listed under Sus scrofa [3] was determined as 99%; in assay [2], 108%.

`COc1ccc(-c2sc3ccccc3c2C(=O)c2cc(OC)c(OC)c(OC)c2)c([N+](=O)[O-])c1`: the Activity in the assay filed under Sus scrofa [3] turned out to be 92%; in assay [2], 124%.

For `O=Cc1csc2ccccc12`, the Activity was determined as 85% in the assay filed under Sus scrofa [3] and 120% in assay [2].

`NCc1c(-c2ccccc2)sc2ccccc12`: the Activity in the assay filed under Sus scrofa [3] stood at 76%; in assay [2] it was 148%.

On to `N#Cc1ccccc1-c1c(OCC(F)(F)F)sc2ccccc12`, for which the Activity came out at 87% in the assay filed under Sus scrofa [3] and 101% in assay [2].

Turning to `[O-][s+]1cc(N2CCOCC2)c2ccccc21` (configuration not stated), the results for the Activity (in the assay listed under Sus scrofa [3]; in assay [2]) were 111% and 97%, respectively.

For `COc1c(-c2cnc3ccccc3c2)sc2ccccc12`, the Activity amounted to 86% in the assay filed under Sus scrofa [3] and 64% in assay [2].

As for `COc1ccc(Oc2csc3ccccc23)cc1`, the Activity came to 82% in the assay filed under Sus scrofa [3] and 96% in assay [2].

In the case of `c1ccc2c(N3CCCCC3)csc2c1`, the results for the Activity (in the assay filed under Sus scrofa [3]; in assay [2]) were 80% and 92%, respectively.

Take `COc1c(-c2ccccc2C#N)sc2ccccc12`: the Activity in the assay filed under Sus scrofa [3] came out at 79%; in assay [2], 57%.

For the molecule `COc1ccc(Oc2c(-c3ccccc3C#N)sc3ccccc23)c(OC)c1OC`, the Activity in the assay listed under Sus scrofa [3] was determined as 106%; in assay [2] it was 121%.

In general, Ki refers to a dissociation constant, usually derived from enzyme kinetics or from competition with a known ligand. Higher therefore signals weaker binding.
